The test system of series [1] is cultured melanoma, breast, prostate, and pancreatic tumor cell lines. The conditions noted are these: cited from earlier work.
For series [2], the target named is Tyr705 of Stat3 (Homo sapiens, UniProt P40763). The series is described as follows: Inhibition of constitutive Stat3 Tyr705 phosphorylation in MDA-MB-468 cells. The series is classed as cell-based. The note with it: for concentration at which pStat3 was completely inhibited / concentration with noticeable inhibition of pStat3: MDA-MB-468, 2 h treatment, western blot; for time at which pStat3 formation was completely inhibited / time for which complete inhibition of pStat3 was sustained: MDA-MB-468, single dose of 5 µM; for effect on pStat3 band at 25 µM: MDA-MB-468, 25 µM. Put shortly: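 MDA-MB-468 cells (4 × 10^5/well) were grown overnight in DMEM with 10% FCS. Prodrug was given from a 10 mM DMSO stock prepared fresh, for 2 h, or over a time course. After ice-cold PBS washes, cells were lysed (Hepes pH 7.4, Triton X-100, NaF, vanadate, protease inhibitors). 12 µg protein went on 8% SDS-PAGE/PVDF with 5% BSA block. Blots were probed for pStat3 Y705 by ECL, stripped at 50°C, and reprobed for total Stat3.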
Chain of Tyr705 of Stat3 (P40763 whole entry): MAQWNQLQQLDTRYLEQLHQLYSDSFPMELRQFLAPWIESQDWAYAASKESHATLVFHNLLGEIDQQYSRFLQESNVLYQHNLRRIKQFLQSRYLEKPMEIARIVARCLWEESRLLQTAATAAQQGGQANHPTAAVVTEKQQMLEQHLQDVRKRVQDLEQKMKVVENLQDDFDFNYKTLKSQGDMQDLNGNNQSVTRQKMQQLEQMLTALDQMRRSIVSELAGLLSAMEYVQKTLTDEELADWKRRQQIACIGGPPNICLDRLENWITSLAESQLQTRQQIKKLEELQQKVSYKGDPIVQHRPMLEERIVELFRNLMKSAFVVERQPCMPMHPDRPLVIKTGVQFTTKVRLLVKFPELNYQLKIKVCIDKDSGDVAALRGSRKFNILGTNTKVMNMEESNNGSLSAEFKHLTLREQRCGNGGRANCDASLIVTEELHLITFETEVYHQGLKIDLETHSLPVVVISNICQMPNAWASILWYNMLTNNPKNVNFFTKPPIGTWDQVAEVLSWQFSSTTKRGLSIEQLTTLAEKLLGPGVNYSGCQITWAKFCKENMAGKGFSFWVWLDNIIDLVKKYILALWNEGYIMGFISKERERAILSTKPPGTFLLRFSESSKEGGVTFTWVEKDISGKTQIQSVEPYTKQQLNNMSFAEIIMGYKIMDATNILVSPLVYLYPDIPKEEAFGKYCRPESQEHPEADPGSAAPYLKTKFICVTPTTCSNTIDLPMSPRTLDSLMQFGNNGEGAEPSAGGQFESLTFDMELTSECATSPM

The target in series [3] is T1, Tyr701 of Stat1 (Homo sapiens, UniProt P42224).
T1 sequence (P42224 1-750): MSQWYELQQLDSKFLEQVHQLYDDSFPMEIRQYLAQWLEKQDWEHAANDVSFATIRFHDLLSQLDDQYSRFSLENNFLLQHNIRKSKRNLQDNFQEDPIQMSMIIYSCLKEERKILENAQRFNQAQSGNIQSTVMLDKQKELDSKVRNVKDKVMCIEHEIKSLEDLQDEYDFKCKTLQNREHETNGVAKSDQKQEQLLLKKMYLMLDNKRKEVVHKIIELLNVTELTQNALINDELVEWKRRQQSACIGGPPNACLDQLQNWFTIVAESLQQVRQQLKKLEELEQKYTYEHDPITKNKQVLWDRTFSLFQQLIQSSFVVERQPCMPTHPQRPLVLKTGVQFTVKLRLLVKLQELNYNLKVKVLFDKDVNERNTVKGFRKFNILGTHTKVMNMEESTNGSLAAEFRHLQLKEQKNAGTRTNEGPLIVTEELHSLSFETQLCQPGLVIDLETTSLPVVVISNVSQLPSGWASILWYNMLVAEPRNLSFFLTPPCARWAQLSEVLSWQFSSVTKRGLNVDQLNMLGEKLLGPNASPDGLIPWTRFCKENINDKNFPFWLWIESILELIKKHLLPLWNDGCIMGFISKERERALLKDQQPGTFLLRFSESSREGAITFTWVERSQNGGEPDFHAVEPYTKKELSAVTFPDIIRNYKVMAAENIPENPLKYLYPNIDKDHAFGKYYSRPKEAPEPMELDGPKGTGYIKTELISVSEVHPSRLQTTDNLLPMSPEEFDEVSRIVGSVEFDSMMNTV
The series is described as follows: IFNγ-stimulated Stat1 Tyr701 phosphorylation in MDA-MB-468 cells. It is filed as cell-based. The note with it: MDA-MB-468, 1.5 h then 30 min IFNγ. In a few lines:
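MDA-MB-468 cells were prepared as for the Stat3 assay (plated overnight in DMEM/10% FCS) and exposed to increasing test compound concentrations for 1.5 h. Interferon γ was then added at 25 ng/mL for 30 min. Lysates were run on PAGE, blotted to PVDF, and probed for pTyr701 Stat1 and total Stat1 with chemiluminescent detection.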

In series [4] the test system is MDA-MB-468 cells. In words: Cytotoxicity to MDA-MB-468 cells, MTT assay. The note with it: MDA-MB-468, treated daily for three days. The series is classed as cell-based. In a few lines:
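MDA-MB-468 cells in DMEM with 10% FBS were plated at 1500 cells/well in triplicate, and the medium was changed the next day. Prodrug was dissolved fresh in ethanol to a 10 mM stock, diluted, and added. Further doses went into the same medium at 24 and 48 h, with final ethanol below 1%. Viability was read by MTT.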
On the technique in general: Formazan colour is commonly taken as a measure of viable cells.

Series [5] concerns the target T2, Stat3 (Homo sapiens, UniProt P40763). In words: EGF-stimulated Stat3 phosphorylation in MDA-MB-468 cells. It is filed as cell-based. The note with it: MDA-MB-468, 5 µM, 1.5 h then EGF 30 min.
Series [6] deals with T2, Stat3. In words: Inhibition of constitutive Stat3 phosphorylation in BT20 breast tumor cells. It is filed as cell-based. The conditions noted are these: screen.
For series [7], the system named is H528. The series is described as follows: Growth inhibition of H528 NSCLC cells. The series is classed as cell-based. The note with it: H528, 5–10 µM, data not shown.
In series [8] the test system is Tyr861 of the focal adhesion kinase (FAK). The series is described as follows: Constitutive FAK Tyr861 phosphorylation in MDA-MB-468 cells. The note with it: MDA-MB-468, 2 h treatment. The series is classed as cell-based. Put shortly:
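Constitutive signal, no stimulus: MDA-MB-468 cells were plated overnight in DMEM/10% FCS and given test compound from a 10 mM DMSO stock for 2 h. Cells were lysed in Hepes pH 7.4 detergent buffer with phosphatase and protease inhibitors. Protein was separated by SDS-PAGE, blotted to PVDF, blocked with 5% BSA, and probed for pTyr861 FAK and total FAK.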

Series [9] has as its system Ser473 of Akt. In words: Akt Ser473 phosphorylation in MDA-MB-468 cells. It is filed as cell-based. The note with it: MDA-MB-468, 5 µM, 1.5 h then EGF 30 min.
Series [10] relates to Tyr694 of Stat5. The series is described as follows: Stat5 Tyr694 phosphorylation in MDA-MB-468 cells. The series is classed as cell-based. The note with it: MDA-MB-468, 5 µM, 1.5 h then EGF 30 min.
Series [11] relates to Tyr861 of FAK. The note with it: tumor cells; cited from earlier work.

Bounds are passed on as bounds.

T2 sequence (P40763 whole entry): as the sequence (P40763 whole entry) above

For the compound `Cc1cc(Nc2nc(N[C@@H](C)c3ncc(F)cn3)ncc2Cl)n[nH]1` [AZD1480], the “cytotoxicity at concentrations that completely eliminated Tyr705 phosphorylation” value in [1] is “not cytotoxic”.
In the case of `CC(C)(C)c1nc2c3cc[nH]c(=O)c3c3cc(F)ccc3c2[nH]1` [P6], the “cytotoxicity at concentrations that completely eliminated Tyr705 phosphorylation” value in series [1] is “not cytotoxic”.
Consider `C/C(=C\C(=O)N[C@H]1CCc2cccc3c2N(C1=O)[C@H](C(=O)N[C@@H](CCC(N)=O)C(=O)NCc1ccccc1)C3)c1ccc(C(F)(F)P(=O)(OCOC(=O)C(C)(C)C)OCOC(=O)C(C)(C)C)cc1` [compound 32], for which, in [2] (MDA-MB-468, 2 h, increasing concentrations), the “effect on level of pStat3” value is “reduced the level of pStat3 in a dose-dependent manner”.
Take `C[C@H](CCC(N)=O)NC(=O)[C@@H]1Cc2cccc3c2N1C(=O)[C@@H](NC(=O)/C=C/c1ccc(C(F)(F)P(=O)(OCOC(=O)C(C)(C)C)OCOC(=O)C(C)(C)C)cc1)CC3` [compound 33]: in series [2], the “concentration at which pStat3 was completely inhibited” value came out at 0.5 µM and the “concentration with noticeable inhibition of pStat3” value was 0.1 µM.
By inhibition is commonly meant the change of the read-out against control, counted positive when it falls. A high value points to strong suppression. As to `CCCC[C@H](NC(=O)/C=C(\C)c1ccc(C(F)(F)P(=O)(OCOC(=O)C(C)(C)C)OCOC(=O)C(C)(C)C)cc1)C(=O)N1C[C@H]2C[C@H]2[C@H]1C(=O)N[C@@H](CCC(N)=O)C(C)OCc1ccccc1` (stereo partly drawn) [compound 35], the “concentration of complete inhibition of Stat1 phosphorylation” value in series [3] is 5 µM. Besides, in series [4], the “survival curves with daily dosing compared with single dose” value is recorded as “little change in the survival curves”. Moreover, in [5], the “increase in Stat3 phosphorylation induced by EGF” value is “completely inhibited”. Further, in series [2], the “concentration at which pStat3 was completely inhibited” value is reported as 0.5 µM, the “time at which pStat3 formation was completely inhibited” value worked out at 30 min and the “time for which complete inhibition of pStat3 was sustained” value was determined as 4 h. Also, the “ability to inhibit constitutive phosphorylation of Stat3” value in series [6] is recorded as “considerable potency”. For the same compound, the inhibition in series [7] is less than 20%. In [8], the “FAK Tyr861 phosphorylation” value is “no reduction of Tyr861 phosphorylation”. For the same compound, in [9], the “Akt Ser473 phosphorylation” value is given as “do not inhibit Akt phosphorylation”. The Stat5 phosphorylation entry in series [10] is on record as “not inhibited”.
Regarding `CCCC[C@H](NC(=O)/C=C(\C)c1ccc(C(F)(F)P(=O)(OCOC(=O)C(C)(C)C)OCOC(=O)C(C)(C)C)cc1)C(=O)N1C[C@@H]2C[C@@H]2[C@@H]1C(=O)N[C@@H](CCC(N)=O)C(C)OCc1ccccc1` (stereo partly drawn) [compound 36], in [2], the “effect on pStat3 band at 25 µM” value was “only partially reduced” and the “concentration with noticeable inhibition of pStat3” value was no less than 25 µM. In addition, the “fold less potent at inhibiting Stat3 phosphorylation” value in [2] (relative to 35) is 20–25 fold.
With `CCCC[C@H](NC(=O)/C=C(\C)c1ccc(C(F)(F)P(=O)(OCOC(=O)C(C)(C)C)OCOC(=O)C(C)(C)C)cc1)C(=O)N1C[C@H]2C[C@H]2[C@H]1C(=O)N[C@H](C)CCC(N)=O` [compound 37], in series [3], the “concentration of complete inhibition of Stat1 phosphorylation” value worked out at 5 µM. In addition, in series [5], the “increase in Stat3 phosphorylation induced by EGF” value is given as “completely inhibited”. In series [2], the “concentration at which pStat3 was completely inhibited” value was determined as 0.5 µM, the “time at which pStat3 formation was completely inhibited” value was 30 min and the “time for which complete inhibition of pStat3 was sustained” value came to 4 h. Further, the “ability to inhibit constitutive phosphorylation of Stat3” value in series [6] is reported as “considerable potency”. Also, the “FAK Tyr861 phosphorylation” value in [8] is reported as “no reduction of Tyr861 phosphorylation”. Moreover, the “Akt Ser473 phosphorylation” value in series [9] is “do not inhibit Akt phosphorylation”. Moreover, in [10], the Stat5 phosphorylation entry is reported as “not inhibited”.
In the case of `CCCC[C@H](NC(=O)/C=C(\C)c1ccc(C(F)(F)P(=O)(OCOC(=O)C(C)(C)C)OCOC(=O)C(C)(C)C)cc1)C(=O)N1C[C@@H]2C[C@@H]2[C@@H]1C(=O)N[C@H](C)CCC(N)=O` [compound 38], the “effect on pStat3 band at 25 µM” value in [2] is on record as “only partially reduced”.
Turning to `CCCC[C@H](NC(=O)/C=C(\C)c1ccc(C(F)(F)P(=O)(OCOC(=O)C(C)(C)C)OCOC(=O)C(C)(C)C)cc1)C(=O)N1CC2CC2C1C(=O)NCCNC(N)=O` (stereo partly drawn) [compound 39], in series [2], the “concentration at which pStat3 was completely inhibited” value was determined as 5 µM. Also, the “inhibition of the phosphorylation of Stat3 up to 1 µM” value in series [2] (MDA-MB-468, up to 1 µM, 2 h) was “little inhibition”.
For the compound `CCOP(=O)(OCC)C(F)(F)c1ccc(/C(C)=C/C(=O)N[C@H]2CCc3cccc4c3N(C2=O)[C@H](C(=O)N[C@H](C)CCC(N)=O)C4)cc1` [compound 40], in series [2], the “effect on pStat3 band at 25 µM” value is “no effect on Stat3 phosphorylation”.
For the compound `Cc1nc(Nc2ncc(C(=O)Nc3c(C)cccc3Cl)s2)cc(N2CCN(CCO)CC2)n1` [dasatinib], the “levels of Tyr861 phosphorylation on treatment” value in [11] is “decrease”.

Values taken from article PMC3319156 (Journal of Medicinal Chemistry, 2011).
